Paper PMC5152947 (Journal of molecular structure, 2016)
Several values for one entry are separate records, joined by “and”; a condition that tells them apart may be missing. Identical values can stand only once. Like-named read-outs stand apart in the source and are kept apart here.

Key:
[1] = test system: CCD-18Co (human colon fibroblasts); experiment: Cytotoxicity assay; assay type: cell-based; conditions: read-out: IC50 CCD-18Co
[2] = test system: Caco-2 (human epithelial colorectal adenocarcinoma) cells; experiment: Cytotoxicity assay; conditions: for TI (therapeutic index) = (IC50)CCD-18Co/(IC50)cancer cells, Caco-2: 72 h; for IC50: read-out: IC50 Caco-2
[3] = test system: HCT-116 (human colon carcinoma) cells; experiment: Cytotoxicity assay; assay type: cell-based; conditions: for TI (therapeutic index) = (IC50)CCD-18Co/(IC50)cancer cells, HCT-116: 72 h; for IC50: read-out: IC50 HCT-116
[4] = test system: supercoiled pBR322 plasmid DNA; experiment: Chemical nuclease activity, agarose gel electrophoresis; assay type: biochemical; conditions: 50 and 100 μM, 1 h, 37 °C
How it was run: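 Supercoiled pBR322 (0.1 mg/mL) was incubated 1 h with complex in Tris buffer (50 mM Tris, 18 mM NaCl, pH 8.2), in the dark or under UV exposure, aerobic. Loading buffer quench, then 1% agarose gel in TBE (pH 8.2) at 70 V for 1 h. Gels stained with ethidium bromide ([…], 30 min), imaged under UV, and scored for nicked Form II.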

[5] = target: human serum albumin (HSA) (Homo sapiens, UniProt P02768); experiment: Fluorescence quenching titration of human serum albumin; assay type: binding; conditions: for static quenching constant KS: combined quenching analysis
human serum albumin (HSA), sequence (P02768 25-609): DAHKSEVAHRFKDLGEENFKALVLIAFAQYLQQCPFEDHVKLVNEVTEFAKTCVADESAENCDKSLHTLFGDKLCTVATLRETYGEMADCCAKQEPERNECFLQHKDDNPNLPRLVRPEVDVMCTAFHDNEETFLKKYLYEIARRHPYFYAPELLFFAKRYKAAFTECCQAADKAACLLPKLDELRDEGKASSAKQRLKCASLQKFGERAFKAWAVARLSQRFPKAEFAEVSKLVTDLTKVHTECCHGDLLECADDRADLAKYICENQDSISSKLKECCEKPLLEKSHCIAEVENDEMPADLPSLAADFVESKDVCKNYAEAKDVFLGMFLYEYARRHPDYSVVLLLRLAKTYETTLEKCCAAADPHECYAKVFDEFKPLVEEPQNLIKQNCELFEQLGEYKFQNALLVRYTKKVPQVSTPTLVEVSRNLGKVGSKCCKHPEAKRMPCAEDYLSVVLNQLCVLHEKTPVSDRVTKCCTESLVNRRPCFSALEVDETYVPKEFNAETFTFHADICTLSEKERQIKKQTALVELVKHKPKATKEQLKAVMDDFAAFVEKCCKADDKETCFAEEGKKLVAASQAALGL

COc1cc([C@@H]2c3cc4c(cc3[C@@H](O[C@@H]3O[C@@H]5CO[C@@H](C)O[C@H]5[C@H](O)[C@H]3O)[C@H]3COC(=O)[C@H]23)OCO4)cc(OC)c1O [Etoposide, reference compound] was tested, and the IC50 ([1]; Homo sapiens, CCD-18Co, 24 h) was 51.2 ± 1.1 µM, the IC50 ([1]; Homo sapiens, CCD-18Co, 48 h) was 48.7 ± 3.1 µM and the IC50 ([1]; Homo sapiens, CCD-18Co, 72 h) was 43.9 ± 1.8 µM. The “TI (therapeutic index) = (IC50)CCD-18Co/(IC50)cancer cells, Caco-2” value (shortened to “TI (therapeutic index) = … Caco-2”) [2] was 2.71, the IC50 ([2]; Homo sapiens, Caco-2, 24 h) was 23 ± 0.9 µM and the IC50 ([2]; Homo sapiens, Caco-2, 48 h) was 18.9 ± 1.6 µM. For the same molecule, the IC50 ([2]; Homo sapiens, Caco-2, 72 h) was 16.2 ± 1.7 µM, the “TI (therapeutic index) = (IC50)CCD-18Co/(IC50)cancer cells, HCT-116” value (“TI (therapeutic index) = … HCT-116” for short) [3] was 3.07 and the IC50 ([3]; Homo sapiens, HCT-116, 24 h) was 28.9 ± 2 µM. For the same molecule, the IC50 ([3]; Homo sapiens, HCT-116, 48 h) was 26.9 ± 1.5 µM and the IC50 ([3]; Homo sapiens, HCT-116, 72 h) was 14.3 ± 1.4 µM.

Ga(EtATSC)3·0.25C2H5OH [Complex 2] gave an IC50 ([1]; 24 h incubation, normal cells) of 78.6 ± 2.1 µM, an IC50 ([1]; 48 h incubation, normal cells) of 60.6 ± 2 µM and an IC50 ([1]; 72 h incubation, normal cells) of 59.5 ± 2.5 µM. For the same molecule, the “cleavage of pBR322 DNA” value [4] was “cleavage of the DNA occurred”, the “Modified Stern-Volmer K” value ([5]; 298 K) was 308000 M⁻¹ and the “Modified Stern-Volmer f (fraction of fluorophore initially accessible)” value ([5]; 298 K) was 1.1. The “Scatchard K” value ([5]; 298 K) was 29700 M⁻¹, the “Scatchard n (number of binding sites)” value ([5]; 298 K) was 1.1 and the “Modified Stern-Volmer K” value ([5]; 303 K) was 169000 M⁻¹. The “Modified Stern-Volmer f (fraction of fluorophore initially accessible)” value ([5]; 303 K) was 1.3, the “Scatchard K” value ([5]; 303 K) was 17600 M⁻¹ and the “Scatchard n (number of binding sites)” value ([5]; 303 K) was 1.1. For the same molecule, the “TI (therapeutic index) = … Caco-2” value [2] was 5 and 5.14, the IC50 ([2]; 24 h incubation) was 23.1 ± 2.1 µM and the IC50 ([2]; 48 h incubation) was 18.7 ± 1.7 µM. The IC50 ([2]; 72 h incubation) was 11.6 ± 1.1 µM, the “TI (therapeutic index) = … HCT-116” value [3] was 1.98 and the IC50 ([3]; 24 h incubation) was 49.9 ± 2.5 µM. For the same molecule, the IC50 ([3]; 48 h incubation) was 43.6 ± 2.1 µM and the IC50 ([3]; 72 h incubation) was 30.1 ± 1.1 µM.

Molecule Ga(PhATSC)3·H2O [Complex 3] has an IC50 ([1]; 24 h incubation, normal cells) of 80.9 ± 2.6 µM, an IC50 ([1]; 48 h incubation, normal cells) of 59.2 ± 2.6 µM and an IC50 ([1]; 72 h incubation, normal cells) of 42.9 ± 1.3 µM. For the same molecule, the “cleavage of pBR322 DNA” value [4] was “both the Form II and Form III (linear DNA) being present”, the “Modified Stern-Volmer K” value ([5]; 298 K) was 302000 M⁻¹ and the “Modified Stern-Volmer f (fraction of fluorophore initially accessible)” value ([5]; 298 K) was 0.93. The “Scatchard K” value ([5]; 298 K) was 26300 M⁻¹, the “Scatchard n (number of binding sites)” value ([5]; 298 K) was 0.96 and the “static quenching constant KS” value ([5]; 298 K) was 20400 M⁻¹. For the same molecule, the “Modified Stern-Volmer K” value ([5]; 303 K) was 231000 M⁻¹, the “Modified Stern-Volmer f (fraction of fluorophore initially accessible)” value ([5]; 303 K) was 1.1 and the “Scatchard K” value ([5]; 303 K) was 20800 M⁻¹. For the same molecule, the “Scatchard n (number of binding sites)” value ([5]; 303 K) was 1.1, the “static quenching constant KS” value ([5]; 303 K) was 33500 M⁻¹ and the “Modified Stern-Volmer K” value ([5]; 308 K) was 325000 M⁻¹. For the same molecule, the “Modified Stern-Volmer f (fraction of fluorophore initially accessible)” value ([5]; 308 K) was 1.0, the “Scatchard K” value ([5]; 308 K) was 28800 M⁻¹ and the “Scatchard n (number of binding sites)” value ([5]; 308 K) was 1.1. The “TI (therapeutic index) = … Caco-2” value [2] was 0.97, the IC50 ([2]; 24 h incubation) was 78.7 ± 5.3 µM and the IC50 ([2]; 48 h incubation) was 58 ± 1.5 µM. For the same molecule, the IC50 ([2]; 72 h incubation) was 44.1 ± 3.6 µM, the “TI (therapeutic index) = … HCT-116” value [3] was 1.33 and the IC50 ([3]; 24 h incubation) was 79 ± 1.1 µM. For the same molecule, the IC50 ([3]; 48 h incubation) was 56 ± 1.7 µM and the IC50 ([3]; 72 h incubation) was 32.1 ± 2.4 µM.
